Structures are written as SMILES. The source made the active and inactive calls. The calls are words filed in the database; no cut-off is given here.

This is an account of results in ChEMBL document CHEMBL1158582, “Novel DNA intercalators without basic side chains as efficient antitumor agents: design, synthesis and evaluation of benzo-[c,d]-indol-malononitrile derivatives” (Bioorg Med Chem, 2010).

Test [1] has as its system Nucleic Acid. The test is described as follows: Induction of DNA damage-mediated relaxation of Escherichia coli super coiled pBR322 DNA assessed as formation of linear form-3 DNA after 12 hrs under dark condition by UV transilluminator. It counts as nucleic-acid assay. The gist of the method: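 Supercoiled pBR322 (25 ng/µL) in 20 mM Tris–HCl pH 7.5 with 50 µM compound, 12 h at 4 °C in the dark. Quenched with loading buffer; 1% agarose gel in 0.5× TAE with 0.5 µg/mL EB, 80 V, 1.5 h.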

Test [2] has as its system Nucleic Acid. The test is described as follows: Induction of DNA damage-mediated relaxation of Escherichia coli super coiled pBR322 DNA assessed as formation of open circular form-2 DNA after 3 hrs under light condition by UV transilluminator. Type of test: nucleic-acid assay. The gist of the method:
(§1)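 Supercoiled pBR322 (25 ng/µL) in 20 mM Tris–HCl pH 7.5 with 50 µM compound under light irradiation for 3 h; irradiated DNA alone as control. Products resolved on 1% agarose in 0.5× TAE containing 0.5 µg/mL EB, 80 V, 1.5 h.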

Test [3] relates to SMMC-7721. The test is described as follows: Cytotoxicity against human SMMC7721 cells after 48 hrs by MTT assay. Type of test: functional, cell-based. Conditions: SMMC-7721, 48 h. The gist of the method: (§2)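 MTT assay, cells incubated 48 h with a range of compound concentrations. MTT (5 mg/mL in PBS) added, 3 h, formazan dissolved in lysis buffer (200 g/L SDS, 50% formamide, pH 4.7), absorbance read at 570 nm. At least three independent experiments; mean percent absorbance plotted against concentration to give IC50.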
(In general: Tetrazolium assays rely on reduction of a dye to a coloured formazan, in cell work by metabolically active cells.)

In test [4] the test system is MCF7. The test is described as follows: Cytotoxicity against human MCF7 cells after 48 hrs by MTT assay. It counts as functional, cell-based. Conditions: MCF7, 48 h. The gist of the method:
as §2

Test [5] concerns Nucleic Acid. The test is described as follows: Induction of DNA damage-mediated relaxation of Escherichia coli super coiled pBR322 DNA assessed as formation of linear form-3 DNA after 3 hrs under light condition by UV transilluminator. Type of test: nucleic-acid assay. The gist of the method: as §1
For test [6], the system named is Nucleic Acid. The test is described as follows: Binding affinity to DNA assessed as decrease in ethidium bromide fluorescence at 5 uM by fluorescence spectroscopy. Type of test: nucleic-acid assay. The gist of the method:
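Fluorescence displacement of ethidium bromide bound to DNA; loss of EB fluorescence taken as displacement by the test agent. Compound alone with DNA measured as a control for the compound's own fluorescence.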

Test [7] deals with Nucleic Acid. The test is described as follows: Binding affinity to calf thymus DNA assessed as increase in DNA viscosity by viscometric titration. Type of test: nucleic-acid assay. The note with it: Bos taurus. The gist of the method:
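CT DNA sonicated 10 min and filtered through 0.45 µm membrane; DNA 100 µM. Titrations in an Ubbelohde viscometer in a thermostated bath held at 25 ± 0.1 °C.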

Test [8] deals with Nucleic Acid. The test is described as follows: Binding affinity to calf thymus DNA assessed as DNA intercalation at 100 uM by UV-visible spectrophotometry. The note with it: Bos taurus; 25 uM; in the assay text read “at 25 uM” for “at 100 uM”. It counts as nucleic-acid assay. The gist of the method:
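UV–vis titration: compound fixed at 25 µM, CT DNA concentration increased; bathochromic shift and hypochromicity taken as the sign of intercalation, isosbestic point followed.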

In general, IC50 refers to the concentration needed to halve the response being measured. Read a low IC50 as higher potency. As for `N#CC(C#N)=c1c2cccc3cccc(c32)n1CCBr`, the result in test [1] and in test [2] was Active. Besides, the IC50 is 210 nM in test [3] and 5.38 µM in test [4].

For `N#CC(C#N)=c1c2cccc3cccc(c32)n1CCCCl`, the result in test [1] and in test [2] was Active. For the same compound, the IC50 in test [3] stood at 354 nM; in test [4], 6.93 µM.

In the case of `C#CCn1c(=C(C#N)C#N)c2cccc3cccc1c32`, the result in test [5], in test [1], in test [2], in test [6], in test [7] and in test [8] was Active. The figures for the IC50 in test [3] and in test [4] were 728 nM and 12.5 µM, respectively.

`N#CC(C#N)=c1c2cccc3cccc(c32)n1C(=O)c1ccccc1`: the result in test [1] and in test [2] was Active. Moreover, the figures for the IC50 in test [3] and in test [4] were 8800 nM and 15.3 µM, respectively. Moreover, the result in test [8] was inactive.

With `CC(=O)n1c(=C(C#N)C#N)c2cccc3cccc1c32`, the outcome in test [1], in test [2] and in test [8] was Active. The IC50 in test [3] amounted to 115 nM; in test [4], 0.003 µM.

Take `N#CCn1c(=C(C#N)C#N)c2cccc3cccc1c32`: the result in test [5], in test [1] and in test [2] was Active. Further, the IC50 in test [3] was 260 nM; in test [4], 13.5 µM.

Consider `C=CCn1c(=C(C#N)C#N)c2cccc3cccc1c32`, for which the outcome in test [5], in test [1] and in test [2] was Active. Further, the figures for the IC50 in test [3] and in test [4] were 175 nM and 4.73 µM, respectively.
